The species entered for test [1] is Rattus norvegicus. The experiment in a line: Bone calcium-mobilizing activity with concentration 260 (pmol/d/7 days). Type of test: functional, organism-based. The method in brief: (§1)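 Holtzman weanling rats were fed a vitamin D-deficient diet with 0.47% Ca for 1 week, then a 0.02% Ca diet. They received daily intraperitoneal doses in 0.1 mL of 95:5 propylene glycol/ethanol for 7 days; controls got vehicle. Rats were killed 24 h after the last dose. Serum Ca was measured by automatic calcium titrator; on this diet, the rise in serum Ca is taken as bone Ca mobilization. At least 6 rats/group; Student's t-test.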

The species named for test [2] is Rattus norvegicus. The experiment in a line: Tested in the vitamin D-deficient rat for the ability to support intestinal absorption of calcium with compound concentration 260 (pmol/d/7 days) expressed as Serum/Mucosal ratio. Type of test: functional. The method in brief: (§2)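 Vitamin D-deficient Holtzman weanling rats were kept 1 week on a 0.47% Ca diet, then on a 0.02% Ca diet. They were given intraperitoneal injections daily for 7 days in 0.1 mL of 95:5 propylene glycol/ethanol, with vehicle controls, and killed 24 h after the last dose. Transport was measured by everted sac of the proximal 10 cm of intestine, as the ratio of sac Ca to final medium Ca (S/M). Groups had at least 6 rats; Student's t-test.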

The species named for test [3] is Rattus norvegicus. Put plainly: tested in the vitamin D-deficient rat for the ability to support intestinal absorption of calcium with compound concentration 65 (pmol/d/7 days) expressed as Serum/Mucosal ratio. It counts as functional. The method in brief:
as §2

The species named for test [4] is Rattus norvegicus. The experiment in a line: tested in the vitamin D-deficient rat for the ability to support intestinal absorption of calcium with compound concentration 325 (pmol/d/7 days) expressed as Serum/Mucosal ratio. It counts as functional. The method in brief: as §2
For test [5], the species on record is Rattus norvegicus. The experiment in a line: tested in the vitamin D-deficient rat for the ability to support intestinal absorption of calcium with compound concentration 260 (pmol/d/7 days) expressed as Serum/Mucosal ratio. Type of test: functional. The method in brief: as §2
The species entered for test [6] is Rattus norvegicus. Put plainly: Bone calcium-mobilizing activity with compound concentration 130 (pmol/d/7 days). Type of test: functional, organism-based. The essentials:
as §1

For test [7], the species on record is Rattus norvegicus. Put plainly: Bone calcium-mobilizing activity with compound concentration 325 (pmol/d/7 days). It counts as functional, organism-based. Further details: unit not given here. The method in brief:
as §1

Test [8] is filed under the species Rattus norvegicus. The experiment in a line: Bone calcium-mobilizing activity with compound concentration 260 (pmol/d/7 days). It counts as functional, organism-based. The essentials:
as §1

Test [9] is filed under the species Rattus norvegicus. Put plainly: tested in the vitamin D-deficient rat for the ability to support intestinal absorption of calcium with compound concentration 130 (pmol/d/7 days) expressed as Serum/Mucosal ratio. It counts as functional. The essentials:
as §2

For test [10], the species on record is Rattus norvegicus. Put plainly: Bone calcium-mobilizing activity with compoundm concentration 130 (pmol/d/7 days). Type of test: functional, organism-based. The method in brief:
as §1

The species entered for test [11] is Rattus norvegicus. Put plainly: Bone calcium-mobilizing activity with compound concentration 65 (pmol/d/7 days). Type of test: functional, organism-based. The method in brief: as §1
The species named for test [12] is Rattus norvegicus. Put plainly: Tested in the vitamin D-deficient rat for the ability to support intestinal absorption of calcium with compound concentration 130 (pmol/d/7 days) expressed as Serum/Mucosal ratio. Type of test: functional.
Test [13] is filed under the species Rattus norvegicus. Put plainly: Tested in the vitamin D-deficient rat for the ability to support intestinal absorption of calcium with compound concentration 65 (pmol/d/7 days) expressed as Serum/Mucosal ratio. It counts as functional.
For test [14], the species on record is Rattus norvegicus. Put plainly: Tested in the vitamin D-deficient rat for the ability to support intestinal absorption of calcium with compound concentration 325 (pmol/d/7 days) expressed as Serum/Mucosal ratio. Type of test: functional.

“And” between values parts separate entries of the source, which are not always exact repeats. Identical values can stand only once.

On to `C[C@H](CCCC(C)(C)O)[C@H]1CC[C@H]2/C(=C/C=C3C[C@@H](O)C(OCc4ccccc4)[C@H](O)C3)CCC[C@]12C` (stereo partly specified), for which the Serum Ca2+ in the test filed under Rattus norvegicus [1] came out at 4.6. In the test listed under Rattus norvegicus [2], the Ratio is recorded as 11.9.
`C[C@H](CCCC(C)(C)O)[C@H]1CC[C@H]2/C(=C\C=C3C[C@@H](O)C(O)[C@H](O)C3)CCC[C@]12C` (stereo partly specified) [listing 1 of 3 here]: the Ratio in the test filed under Rattus norvegicus [3] came to 5.8; in the test listed under Rattus norvegicus [4], 10.8.
Take `C[C@H](CCCC(C)(C)O)[C@H]1CC[C@H]2/C(=C/C=C3C[C@@H](O)C(OCCCO)[C@H](O)C3)CCC[C@]12C` (stereo partly specified) [listing 1 of 3 here]: in the test filed under Rattus norvegicus [5], the Ratio turned out to be 5.7.
Turning to `C[C@H](CCCC(C)(C)O)[C@H]1CC[C@H]2/C(=C/C=C3C[C@@H](O)C(OCCCO)[C@H](O)C3)CCC[C@]12C` (stereo partly specified) [listing 2 of 3 here], the Serum Ca2+ in the test listed under Rattus norvegicus [6] was 4.9; in the test listed under Rattus norvegicus [7] it was 5.8; in the test filed under Rattus norvegicus [8], 4.7.
In the case of `C[C@H](CCCC(C)(C)O)[C@H]1CC[C@H]2/C(=C/C=C3C[C@@H](O)C(OCCCO)[C@H](O)C3)CCC[C@]12C` (stereo partly specified) [listing 3 of 3 here], the figures for the Ratio in the test listed under Rattus norvegicus [9] and in the test listed under Rattus norvegicus [4] were 3.5 and 4.3, respectively.
The like results for `C[C@H](CCCC(C)(C)O)[C@H]1CC[C@H]2/C(=C\C=C3C[C@@H](O)C(O)[C@H](O)C3)CCC[C@]12C` (stereo partly specified) [listing 2 of 3 here] were, in that order, 5.3 and 5.
Regarding `C[C@H](CCCC(C)(C)O)[C@H]1CC[C@H]2/C(=C\C=C3C[C@@H](O)C(O)[C@H](O)C3)CCC[C@]12C` (stereo partly specified) [listing 3 of 3 here], the Serum Ca2+ in the test filed under Rattus norvegicus [10] is 4.1; in the test filed under Rattus norvegicus [7], 4.2 and 4.1; in the test filed under Rattus norvegicus [11], 4.2.
Take `C=C1/C(=C/C=C2/CCCC3(C)C2CCC3[C@H](C)CCCC(C)(C)O)C[C@@H](O)C[C@@H]1O` (stereo partly specified): the Serum Ca2+ in the test filed under Rattus norvegicus [7] is 6.8 and 7.1; in the test listed under Rattus norvegicus [8], 5.9. Further, the Ratio in the test filed under Rattus norvegicus [12] was 8 and 7.1; in the test listed under Rattus norvegicus [13] it was 8.3; in the test listed under Rattus norvegicus [2] it was 10.5; in the test listed under Rattus norvegicus [14], 10.5 and 7.8.

For the origin of these results see ChEMBL document CHEMBL1127389, “Synthesis and biological activity of 2-hydroxy and 2-alkoxy analogs of 1 alpha,25-dihydroxy-19-norvitamin D3” (1994).
